Data published in ChEMBL document CHEMBL4118104, “Design, Synthesis, and Evaluation of Orally Bioavailable Quinoline-Indole Derivatives as Innovative Multitarget-Directed Ligands: Promotion of Cell Proliferation in the Adult Murine Hippocampus for the Treatment of Alzheimer's Disease” (J Med Chem, 2018).

What was measured:
[1] = Metabolic stability in Sprague-Dawley rat liver microsomes assessed as metabolic rate constant at 100 uM up to 180 mins by HPLC-UV analysis; conditions: 3 h
Mus musculus [2] = experiment: Toxicity in C57BL/6 mouse assessed as mortality at 677 to 2000 mg/kg, ig measured continuously during first 4 hrs, intermittently for following 24 hrs and occasionally thereafter for 14 consecutive days; type: organism-based; conditions: in vivo, po
Summary of the method: (§1)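 Adult C57BL/6 mice, 12 weeks old, given single intragastric doses of 0, 677, 1333 or 2000 mg/kg (n = 6 per dose, 3 male and 3 female). Abnormal behaviour and deaths observed continuously for the first 4 h, intermittently over the next 24 h, then occasionally for 14 days to catch delayed effects.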

Mus musculus [3] = experiment: Toxicity in C57BL/6 mouse assessed as abnormal behavior at 677 to 2000 mg/kg, ig measured continuously during first 4 hrs, intermittently for following 24 hrs and occasionally thereafter for 14 consecutive days; type: organism-based; conditions: in vivo, po; summary of the method: as §1
Mus musculus [4] = experiment: Toxicity in C57BL/6 mouse assessed as effect on food intake at 677 to 2000 mg/kg, ig measured continuously during first 4 hrs, intermittently for following 24 hrs and occasionally thereafter for 14 consecutive days; type: organism-based; conditions: in vivo, po
Mus musculus [5] = experiment: Toxicity in C57BL/6 mouse assessed as effect on body weight at 677 to 2000 mg/kg, ig measured continuously during first 4 hrs, intermittently for following 24 hrs and occasionally thereafter for 14 consecutive days; type: organism-based; conditions: in vivo, po
Mus musculus [6] = experiment: Toxicity in C57BL/6 mouse assessed as macroscopic abnormalities of stomach at 677 to 2000 mg/kg, ig after 14 consecutive days; type: organism-based; conditions: in vivo, po
Mus musculus [7] = experiment: Toxicity in C57BL/6 mouse assessed as macroscopic abnormalities of intestine at 677 to 2000 mg/kg, ig after 14 consecutive days; type: organism-based; conditions: in vivo, po
Mus musculus [8] = experiment: Toxicity in C57BL/6 mouse assessed as histological abnormalities of heart at 2000 mg/kg, ig after 14 consecutive days by hematoxylin/eosin dye-based microscopic analysis; type: organism-based; conditions: in vivo, po
Summary of the method: (§2)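 Adult C57BL/6 mice, 12 weeks old, single intragastric doses of 0, 677, 1333 or 2000 mg/kg (n = 6 per dose, 3 male/3 female); behaviour and mortality observed over 14 days; liver, heart, lung and brain examined by HE staining at 2000 mg/kg.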

Mus musculus [9] = experiment: Toxicity in C57BL/6 mouse assessed as histological abnormalities of lung at 2000 mg/kg, ig after 14 consecutive days by hematoxylin/eosin dye-based microscopic analysis; type: organism-based; conditions: in vivo, po, 336 h; summary of the method: as §2
Mus musculus [10] = experiment: Toxicity in C57BL/6 mouse assessed as histological abnormalities of liver at 2000 mg/kg, ig after 14 consecutive days by hematoxylin/eosin dye-based microscopic analysis; type: organism-based; conditions: in vivo, po, 336 h; summary of the method: as §2
Mus musculus [11] = experiment: Induction of cell proliferation in C57BL/6 mouse hippocampal neurons in CA2 region assessed as BrdU-incorporation at 0.5 uL/hr, icv for 7 days by immunohistochemical analysis (reference value: 2.4%); type: functional
Mus musculus [12] = experiment: Induction of cell proliferation in C57BL/6 mouse hippocampal neurons in CA1 region assessed as BrdU-incorporation at 30 mg/kg, po administered via gavage for 7 days by immunohistochemical analysis (reference value: 2.3%); type: functional
Summary of the method: (§3)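 C57BL/6 mice, 12 weeks old, n = 6, individually housed beforehand without wheels. Compound gavaged 30 mg/kg/day for 7 days with daily IP BrdU 50 mg/kg; BrdU+ cells counted by immunohistochemistry per hippocampal volume; two-way ANOVA.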

Mus musculus [13] = experiment: Induction of cell proliferation in C57BL/6 mouse hippocampal neurons in CA3 region assessed as BrdU-incorporation at 30 mg/kg, po administered via gavage for 7 days by immunohistochemical analysis (reference value: 1.5%); type: functional; summary of the method: as §3
Mus musculus [14] = experiment: Toxicity in double APP/PS1 transgenic Alzheimer's disease mouse model assessed as emesis-like behavior at 30 mg/kg/day, po for 80 days; type: organism-based; conditions: in vivo, 1920 h
Summary of the method: (§4)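 APP/PS1 double-transgenic mice, six months old, dosed by intragastric infusion at 30 mg/kg/day in 0.5% CMC-Na for 80 consecutive days (n = 10). Vehicle mice and wild-type C57BL/6 mice received blank 0.5% CMC-Na. Body weight tracked daily; diarrhoea, emesis-like behaviour and mortality monitored. At sacrifice, brain, subcutaneous layer, stomach, intestines, heart, lung, liver, spleen, kidneys and other organs examined for expansion or carcinogenicity.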

Mus musculus [15] = experiment: Toxicity in double APP/PS1 transgenic Alzheimer's disease mouse model assessed as increase in mortality at 30 mg/kg/day, po for 80 days; type: organism-based; conditions: in vivo, 1920 h; summary of the method: as §4
Mus musculus [16] = experiment: Toxicity in double APP/PS1 transgenic Alzheimer's disease mouse model assessed as swimming speed at 30 mg/kg/day, po for 80 days by Morris water maze test (reference value: 17.8 +/- 2.5 cm/sec); type: organism-based; conditions: in vivo, 1920 h
Mus musculus [17] = experiment: Cognition enhancement activity in double APP/PS1 transgenic Alzheimer's disease mouse model assessed as time spent in virtual platform at 30 mg/kg/day, po for 80 days by Morris water maze test (reference value: 1.9 +/- 0.2 sec); type: functional
Summary of the method: (§5)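 APP/PS1 mice, six months old, gavaged 30 mg/kg/day in 0.5% CMC-Na for 80 days. Probe trial was a single 90 s free swim with the platform absent; effective region is twice the platform diameter. n = 10, mean ± SD, two-way ANOVA.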

Mus musculus [18] = experiment: Cognition enhancement activity in double APP/PS1 transgenic Alzheimer's disease mouse model assessed as swimming path length in correct quadrant at 30 mg/kg/day, po for 80 days by Morris water maze test (reference value: 295.3 +/- 46.9 cm); type: functional; summary of the method: as §5
Mus musculus [19] = experiment: Toxicity in double APP/PS1 transgenic Alzheimer's disease mouse model assessed as brain expansion at 30 mg/kg/day, po for 80 days; type: organism-based; conditions: in vivo, 1920 h; summary of the method: as §4
Mus musculus [20] = experiment: Toxicity in double APP/PS1 transgenic Alzheimer's disease mouse model assessed as carcinogenicity in subcutaneous layer at 30 mg/kg/day, po for 80 days; type: organism-based; conditions: in vivo, 1920 h; summary of the method: as §4
Mus musculus [21] = experiment: Toxicity in double APP/PS1 transgenic Alzheimer's disease mouse model assessed as carcinogenicity in stomach at 30 mg/kg/day, po for 80 days; type: organism-based; conditions: in vivo, 1920 h; summary of the method: as §4
Mus musculus [22] = experiment: Toxicity in double APP/PS1 transgenic Alzheimer's disease mouse model assessed as carcinogenicity in heart at 30 mg/kg/day, po for 80 days; type: organism-based; conditions: in vivo, 1920 h; summary of the method: as §4
Mus musculus [23] = experiment: Toxicity in double APP/PS1 transgenic Alzheimer's disease mouse model assessed as carcinogenicity in lung at 30 mg/kg/day, po for 80 days; type: organism-based; conditions: in vivo, 1920 h; summary of the method: as §4
Mus musculus [24] = experiment: Toxicity in double APP/PS1 transgenic Alzheimer's disease mouse model assessed as carcinogenicity in liver at 30 mg/kg/day, po for 80 days; type: organism-based; conditions: in vivo, 1920 h; summary of the method: as §4
Mus musculus [25] = experiment: Toxicity in double APP/PS1 transgenic Alzheimer's disease mouse model assessed as carcinogenicity in spleen at 30 mg/kg/day, po for 80 days; type: organism-based; conditions: in vivo, 1920 h; summary of the method: as §4
Mus musculus [26] = experiment: Toxicity in double APP/PS1 transgenic Alzheimer's disease mouse model assessed as carcinogenicity in kidneys at 30 mg/kg/day, po for 80 days; type: organism-based; conditions: in vivo, 1920 h; summary of the method: as §4
Mus musculus [27] = experiment: Toxicity in C57BL/6 mouse assessed as macroscopic abnormalities of heart at 677 to 2000 mg/kg, ig after 14 consecutive days; type: organism-based; conditions: in vivo, po

Cl.Oc1c(Cl)cc(Cl)c2ccc(-c3cc4cc5c(cc4[nH]3)OCO5)nc12
K [1]: 0.00178 min⁻¹
Activity (Mus musculus [2]): Non-Toxic
Activity (Mus musculus [3]): Non-Toxic
Activity (Mus musculus [4]): Non-Toxic
Activity (Mus musculus [5]): Non-Toxic
Activity (Mus musculus [6]): Non-Toxic
Activity (Mus musculus [7]): Non-Toxic
Activity (Mus musculus [8]): Non-Toxic
Activity (Mus musculus [9]): Non-Toxic
Activity (Mus musculus [10]): Non-Toxic
Activity (Mus musculus [11]): 38%
Activity (Mus musculus [12]): 14.6%
Activity (Mus musculus [13]): 17.1%
Activity (Mus musculus [14]): Non-Toxic
Activity (Mus musculus [15]): Non-Toxic
Activity (Mus musculus [16]): 19 cm/s
Time (Mus musculus [17]): 2.6 s
Activity (Mus musculus [18]): 473.5 cm
Activity (Mus musculus [19]): Non-Toxic
Activity (Mus musculus [20]): Non-Toxic
Activity (Mus musculus [21]): Non-Toxic
Activity (Mus musculus [22]): Non-Toxic
Activity (Mus musculus [23]): Non-Toxic
Activity (Mus musculus [24]): Non-Toxic
Activity (Mus musculus [25]): Non-Toxic
Activity (Mus musculus [26]): Non-Toxic
Activity (Mus musculus [27]): Non-Toxic

Cl.Oc1ccc2[nH]c(-c3ccc4c(Cl)cc(Cl)c(O)c4n3)cc2c1
K [1]: 0.00593 min⁻¹
Activity (Mus musculus [2]): Non-Toxic
Activity (Mus musculus [3]): Non-Toxic
Activity (Mus musculus [4]): Non-Toxic
Activity (Mus musculus [5]): Non-Toxic
Activity (Mus musculus [6]): Non-Toxic
Activity (Mus musculus [7]): Non-Toxic
Activity (Mus musculus [8]): Non-Toxic
Activity (Mus musculus [9]): Non-Toxic
Activity (Mus musculus [10]): Non-Toxic
Activity (Mus musculus [11]): 39.6%
Activity (Mus musculus [12]): 21.1%
Activity (Mus musculus [13]): 23.9%
Activity (Mus musculus [14]): Non-Toxic
Activity (Mus musculus [15]): Non-Toxic
Activity (Mus musculus [16]): 18.9 cm/s
Time (Mus musculus [17]): 3.2 s
Activity (Mus musculus [18]): 533.3 cm
Activity (Mus musculus [19]): Non-Toxic
Activity (Mus musculus [20]): Non-Toxic
Activity (Mus musculus [21]): Non-Toxic
Activity (Mus musculus [22]): Non-Toxic
Activity (Mus musculus [23]): Non-Toxic
Activity (Mus musculus [24]): Non-Toxic
Activity (Mus musculus [25]): Non-Toxic
Activity (Mus musculus [26]): Non-Toxic
Activity (Mus musculus [27]): Non-Toxic
